Compound activity: PubChem, several laboratories
NRP1-CendR mod = modulators of CendR peptide binding to NRP-1, primary screen, biochemical, fluorescence polarization, uHTS; FAM-RPARPAR peptide binding to NRP-1; 0.85% of 360,000 active; inhibition, % at 25 µM;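 active means inhibition or corrected inhibition above about 18%, plus a signal ratio from 0.5 to 1.5, limit read from the data, passing the limit was not always enough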
HCV core dimer = inhibitors of HCV core protein dimerization, primary screen, biochemical, TR-FRET, high-throughput; TR-FRET GST/Flag-core106 dimerization, 1536-well; inhibition, % at 5 µM; 0.33% of 300,000 active;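 active means inhibition above the mean of all tested compounds plus 3 SD, set per screening campaign, cut at about 45% in these data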
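Assay system: tagged HCV core106 pair (GST and Flag); medium: KF-containing HEPES buffer, pH 7.45, DTT, CHAPS, BSA; also added: Eu donor and XL665 acceptor anti-tag antibodies; dosing: 5 µM single dose; timing: compound-protein-antibody incubation 4 h at 22.5 °C; signal: TR-FRET 671 and 617 nm emission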
MEX-5 binding = MEX-5 zinc finger RNA-binding disruptors – biochemical, C. elegans, fluorescence polarization, MLPCN library, primary screen; Zinc finger protein mex-5 (Caenorhabditis elegans), Q9XUB2; MEX-5/FITC-TCR2 RNA binding; stronger effect = lower value; activity score (negative = inhibition of binding), % at 10 µM; 0.38% of 300,000 active;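 active means inhibition past about -25% in most replicates, and total fluorescence under double the plate's negative control median, limit read from the data; inconclusive means replicates evenly split on the limit, or fluorescence at least double controls; inactive means too little inhibition in most replicates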;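 further: 0% = DMSO and -100% = 5 µM competing unlabeled TCR2 RNA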
FID counter = compounds displacing fluorescent DNA intercalator, primary screen, artefact control for HCV NS3 helicase inhibitor project, biochemical, FID fluorescence; 0.17% of 290,000 active; DNA fluorescent intercalator displacement; AID 1845, 2009; inhibition, % at 7.9 µM; in the data active means inhibition above about 37%;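 further: 0% = vehicle and 100% = reference compound; higher means more ethidium bromide displaced from hairpin DNA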
* hit, by the source's call. Compounds with a hit are over-represented: about 1.5% of the library has one in this group of screens.

What do the screens show for `CCCC1CC(CSC(=N)N)OC1=O` (stereo unspecified)?
NRP1-CendR mod: 27*; HCV core dimer: -7; MEX-5 binding: -4; FID counter: -3

What do the screens show for `C=CCn1c(C)cc(C(=O)Cn2ncc(Cl)c(Cl)c2=O)c1C`?
NRP1-CendR mod: 5; HCV core dimer: 51*; MEX-5 binding: -1; FID counter: -12

How did COc1cc(C=CC(=O)c2cc(OC)c(OC)c(OC)c2)cc(OC)c1OC do in these assays?
NRP1-CendR mod: 6

Results for CCn1c(COc2c(C)cccc2C)nnc1SCC(=O)N1CCN(c2ccccc2)CC1 ?
NRP1-CendR mod: 37*; HCV core dimer: 6; MEX-5 binding: 2; FID counter: -36

How did CCCn1ncc(CN2CCC(C(=O)Nc3cccc(-c4cccc(F)c4)c3)CC2)c1C do in these assays?
NRP1-CendR mod: 16; HCV core dimer: -15; MEX-5 binding: 3; FID counter: 44*

How did O=C(NCc1ccc2c(c1)OCO2)c1cc2ncc(Br)cn2n1 do in these assays?
NRP1-CendR mod: 5; HCV core dimer: 67*; FID counter: -5

What do the screens show for `CCCCc1c(-c2cccc(Cl)c2)ncn1CCc1ccccc1OC`?
NRP1-CendR mod: 9

What do the screens show for `CC(/C=N/NC(=O)c1cc(-c2ccccc2)nc2ccccc12)=C\c1ccco1`?
NRP1-CendR mod: 2; HCV core dimer: 51*; MEX-5 binding: 3; FID counter: -13

Results for COc1cc(/C=C2/CCC/C(=C\c3cc(O)c(OC)c(Cl)c3)C2=O)cc(Cl)c1O ?
NRP1-CendR mod: -95; HCV core dimer: 50*; MEX-5 binding: 2; FID counter: 2

What do the screens show for `O=C(N/N=C/c1cccnc1)c1ccc(O)cc1`?
NRP1-CendR mod: 0; HCV core dimer: 3; MEX-5 binding: -3; FID counter: -5

Results for COc1ccc(NC(=O)C[C@H]2C(=O)N(c3ccccc3)C[C@@H]2CSC)cc1 ?
NRP1-CendR mod: -5

How did Cc1cc(/C=C2\SC(=S)N(Cc3ccco3)C2=O)c(C)n1-c1cccnc1 do in these assays?
NRP1-CendR mod: -40; MEX-5 binding: -62*; FID counter: -1

What do the screens show for `C=CCn1c(CCNC(=O)c2ccc(Cl)c(Cl)c2)nnc1SCCOc1ccc(OC)cc1`?
NRP1-CendR mod: 26*; HCV core dimer: 1; MEX-5 binding: 0; FID counter: -10

What do the screens show for `O=C(NCc1cccc(C(F)(F)F)c1)C1CC(c2ccccc2F)=NO1` (stereo unspecified)?
NRP1-CendR mod: 19; HCV core dimer: -15; MEX-5 binding: -2

Results for Cc1ccc(NC2=C(Cl)C(=O)c3ccccc3C2=O)cc1 ?
NRP1-CendR mod: 12; HCV core dimer: -25; MEX-5 binding: 2; FID counter: 1

How did Oc1ccc(Nc2ccnc3cc(Cl)ccc23)cc1 do in these assays?
NRP1-CendR mod: -11; HCV core dimer: 4; MEX-5 binding: 5; FID counter: 11

Results for Cc1ccccc1N(C(=O)c1ccccn1)C(C(=O)NCc1ccccc1)c1cccnc1 (stereo unspecified) ?
NRP1-CendR mod: 6; HCV core dimer: -3; MEX-5 binding: 2; FID counter: -34

How did CCN(CC)CCn1nc2c3c(cccc3c1=O)-c1ccccc1-2 do in these assays?
NRP1-CendR mod: 2; HCV core dimer: -5; MEX-5 binding: 0; FID counter: 40*

Results for Cc1cccc(C)c1NC(=O)c1csc([C@H]2C[C@H](O)[C@@H](CO)O2)n1 ?
NRP1-CendR mod: -7

Results for Clc1cccc(C2Nc3cccc4cccc(c34)N2)c1 ?
NRP1-CendR mod: 16; HCV core dimer: 47*; MEX-5 binding: -4; FID counter: 0

Results for COc1ccccc1[N+](=O)[O-] ?
NRP1-CendR mod: 1

What do the screens show for `Cc1cc(C)n(-c2nnc(NCc3ccc(Cl)cc3)nn2)n1`?
NRP1-CendR mod: 30*; HCV core dimer: -12; MEX-5 binding: -1; FID counter: -2

How did O=C(NNC(=O)c1csc(-c2cccnc2)n1)c1ccccc1 do in these assays?
NRP1-CendR mod: 0; HCV core dimer: -5; MEX-5 binding: -26*; FID counter: -2

Results for O=C1ON=C(c2ccccc2)/C1=C/c1ccco1 ?
NRP1-CendR mod: -9; HCV core dimer: 0; MEX-5 binding: -6; FID counter: -13

What do the screens show for `CCOC(=O)CN1C(=O)S/C(=C\c2ccc(-c3ccc(C(=O)O)c(Cl)c3)o2)C1=O`?
NRP1-CendR mod: -18; HCV core dimer: -1; MEX-5 binding: -3; FID counter: -16

Results for CN(C(=O)COC(=O)CSc1ccccc1)c1c(N)n(Cc2ccccc2)c(=O)[nH]c1=O ?
NRP1-CendR mod: 8

What do the screens show for `Cc1nn(-c2ccccc2)c(N)c1Sc1ccc([N+](=O)[O-])cc1`?
NRP1-CendR mod: 44*; HCV core dimer: -2; MEX-5 binding: -1; FID counter: -3

Results for O=C(Nc1cccc(C(F)(F)F)c1)C1Cc2c(-c3cccc(F)c3)ccnc2O1 (stereo unspecified) ?
NRP1-CendR mod: 30*

Results for CC(C)(C)NC(=O)C(C1CC1)n1c(=O)c(-c2ccco2)nc2ccccc21 (stereo unspecified) ?
NRP1-CendR mod: 1

How did CCn1c(C)nnc1SCC(=O)NC1CCCCCC1 do in these assays?
NRP1-CendR mod: 27*; HCV core dimer: -2; MEX-5 binding: 0; FID counter: -3

Results for COc1ccc2cc(C(=O)NCc3ccccc3)c(=Nc3ccc(C(=O)O)cc3)oc2c1 ?
NRP1-CendR mod: 46*; HCV core dimer: -3; MEX-5 binding: -3; FID counter: -1

What do the screens show for `C/C(=N\NC(=O)c1cc(C)nc2ccccc12)c1ccco1`?
NRP1-CendR mod: -9; HCV core dimer: -2; MEX-5 binding: 2; FID counter: -8

What do the screens show for `c1ccc(-c2cn3nc(-c4ccccc4)c(-c4ccccc4)nc3n2)cc1`?
NRP1-CendR mod: -20; HCV core dimer: 8; MEX-5 binding: -27*; FID counter: 1

Results for O=C(NCCCN1CCCC1=O)C(=O)NCC1OCCN1S(=O)(=O)c1cc(F)ccc1F (stereo unspecified) ?
NRP1-CendR mod: 16

What do the screens show for `O=c1ccc2c(-c3ccccc3)c3ccc(O)cc3oc-2c1`?
NRP1-CendR mod: 120; HCV core dimer: 66*; MEX-5 binding: inconclusive; FID counter: -18

What do the screens show for `Clc1ccc2nc(N3CCNCC3)nc(-c3ccccc3)c2c1`?
NRP1-CendR mod: 1; HCV core dimer: 0; MEX-5 binding: 0; FID counter: 44*

What do the screens show for `Cc1ccc(-c2nnc(Nc3ccc(CC(N)=O)cc3)c3ccccc23)cc1S(N)(=O)=O`?
NRP1-CendR mod: 0; HCV core dimer: 1; MEX-5 binding: -32*; FID counter: -32

Results for NC(=O)c1[nH]cnc1N=NN(CCO)Cc1ccccc1 ?
NRP1-CendR mod: -15
